# HTR2A ag = agonists of mouse serotonin 5-HT2A receptor (HTR2A) | P35363 | CHO-K1 mHTR2A beta-arrestin complementation, luminescence; percent of 30 µM serotonin response | activation, % at 7.6 µM | 360,000 compounds, 0.66% hits | AID 624169;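 active = activation above a run cutoff, the mean activation of all tested compounds plus 3 SD, cut at about 14% in these data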;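 also: 0% = plate median of compound wells and 100% = 30 µM serotonin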
# CHRM1 PAM = positive allosteric modulators of human M1 muscarinic receptor; CHO-K1 hM1, Fluo-8 calcium fluorescence, ACh EC20; 0% = ACh EC20, 100% = maximal ACh; activation, % at 3 µM; 360,000 compounds, 0.088% hits; AID 588819; in the data active = activation above about 19%, passing the limit was not always enough
# CHRM1 antagonist = antagonists of human M1 muscarinic receptor | P11229 | CHO-K1 hM1, Fluo-8 calcium fluorescence, ACh EC80 antagonist | inhibition, % at 3 µM | 360,000 compounds, 1.3% hits | AID 588852;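 active = percent inhibition above its own plate's cutoff, namely the mean of that plate's compound wells plus 3 SD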;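 also: peak over basal fluorescence ratio during 140 s after agonist addition; 0% = ACh EC80 plus DMSO and 100% = DMSO alone without agonist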
# TAAR1 antag = antagonists of human TAAR1. Q96RJ0. CHO RD-HGA16 TAAR1, Fluo-8 calcium fluorescence, antagonist. 360,000 compounds, 1.5% hits. AID 624466. inhibition, % at 3 µM;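 active = inhibition above a per-plate cutoff, the mean inhibition of test compounds on that plate plus 3 SD, cut at about 49% in these data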;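 also: 0% = DMSO plus EC80 beta-PEA response and 100% = DMSO alone without agonist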
#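 Material: RD-HGA16 CHO cells with stable hTAAR1 and Gα16; Dosing: single nominal final test compound concentration of 3 µM; Schedule: seeding 17-24 h prior, 75-min 37 °C, 30-min RT dye loading; Detection: kinetic Fluo-8 calcium fluorescence measurement; Measure: % inhibition from peak post-agonist over basal fluorescence ratio; Benchmarks: vehicle and agonist controls.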
# TAAR1 ag = agonists of human TAAR1. activation, % at 3 µM. CHO RD-HGA16 TAAR1, Fluo-8 calcium fluorescence; vehicle wells 0%, saturating PEA agonist 100%. 360,000 compounds, 0.99% hits;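 active = activation above the mean activation of all test compounds in the run plus 3 SD, cut at about 38% in these data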
#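 Signal – calcium-sensitive Fluo-8 signal, excitation 470-495, emission 515-575 nm · System – RD-HGA16 (CHO) cells co-expressing Gα16 and hTAAR1 · Incubation – 17-24 h seeding, 75 min 37 °C dye, 30 min RT · Compound dosing – 3 µM single concentration · Repeats – no replicates (n 1)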
# M1 ag = agonists of human M1 muscarinic receptor. P11229. CHO-K1 hM1, Fluo-8 calcium fluorescence, agonist mode; 0% DMSO, 100% acetylcholine EC100. activation, % at 3 µM. 360,000 compounds, 0.33% hits. AID 588814;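 active = activation above the run's mean compound activation plus 3 SD, cut at about 16% in these data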;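 also: peak over basal fluorescence ratio within a 140 s kinetic read after compound addition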
# MOR ag counter = OPRM1 agonism in mouse HTR2A counterscreen; activation, % at 9.3 µM; U2OS OPRM1 beta-arrestin PathHunter, luminescence; DMSO 0%, DAMGO 9.3 µM 100%; 2,300 compounds, 5.3% hits; shares compounds with HTR2A ag;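 active = mean activation above the mean of DMSO-only wells plus 3 SD, cut at about 0.5% in these data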
# Target sequence (P35372 whole entry, looked up): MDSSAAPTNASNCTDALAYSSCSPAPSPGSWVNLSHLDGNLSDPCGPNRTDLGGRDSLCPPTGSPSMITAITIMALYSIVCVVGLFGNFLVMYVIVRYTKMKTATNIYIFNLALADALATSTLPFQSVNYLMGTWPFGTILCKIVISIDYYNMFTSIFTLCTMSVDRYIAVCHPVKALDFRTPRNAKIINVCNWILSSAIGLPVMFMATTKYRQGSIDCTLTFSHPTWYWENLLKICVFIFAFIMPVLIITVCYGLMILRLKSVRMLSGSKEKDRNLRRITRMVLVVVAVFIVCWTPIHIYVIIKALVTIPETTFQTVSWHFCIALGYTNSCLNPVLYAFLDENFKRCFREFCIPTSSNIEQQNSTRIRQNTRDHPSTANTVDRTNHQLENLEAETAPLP
# m5-HT2A ag conf = confirmation of mouse HTR2A serotonin receptor agonists; shares compounds with HTR2A ag; CHO-K1 PathHunter beta-arrestin recruitment, luminescence; DMSO 0%, 30 µM serotonin 100%; activation, % at 7.6 µM; 2,300 compounds, 19% hits; AID 624381;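 active = mean activation across triplicates above the hit threshold derived in the original primary screen, cut at about 15% in these data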
# Active calls of the source: *; · = no result given. Sampled rows, rich in hits. Any-hit rate of the full collection: about 3.9%.
SMILES,HTR2A ag,CHRM1 PAM,CHRM1 antagonist,TAAR1 antag,TAAR1 ag,M1 ag,MOR ag counter,m5-HT2A ag conf
CC(C)OCCCn1c(SCC(=O)Nc2ccccc2C(F)(F)F)nc2nccnc2c1=O,0,16,-13,6,1,-2,·,·
O=C(O)CCCCCNS(=O)(=O)c1ccc2c3c(cccc13)C(=O)N2,16*,6,-12,2,-1,-1,-1,-3
COC(=O)CC(NS(=O)(=O)c1cccs1)c1ccccc1Cl (stereo unspecified),19*,6,-2,-1,2,-3,0,-4
O=C(Cc1c(F)cccc1Cl)NCCc1c[nH]c2ccccc12,1,8,-7,17,3,1,·,·
c1ccc(Cc2nnc(Sc3ccccc3)c3ccccc23)cc1,26*,-3,3,-7,4,-5,0,9
CCC(=O)c1ccc(OCC(O)CN2CCN(c3ccccn3)CC2)cc1 (stereo unspecified),29*,12,-28,-20,3,-8,0,100*
CCOC(=O)N1CCC(N2CCCC(C(=O)c3ccccc3OC)C2)CC1 (stereo unspecified),27*,5,-6,-13,2,-4,-1,54*
NC(=O)c1ccc(/C=N/O)[n+](Cc2ccccc2)c1,16*,9,-19,-8,1,-6,-1,-3
Cc1cc(C)cc(N(CC(=O)NCc2ccco2)S(=O)(=O)c2ccccc2)c1,15*,1,-2,-5,1,-5,-1,-1
Cc1cccc(NC(=O)c2cc([N+](=O)[O-])ccc2N2CCCCC2)n1,-2,1,-6,-21,-3,-6,·,·
O=C(OCc1cccc(F)c1)c1ccc2c(=O)n3c(nc2c1)CCC3,18*,-1,-9,10,4,2,-1,-4
CC(CNc1nc2ccccc2n2cnnc12)c1ccccc1 (stereo unspecified),4,4,-6,-6,7,-2,·,·
Cc1ccc(-c2ccc(=O)n(CC(=O)NCCN(CC(C)C)CC(C)C)n2)cc1,4,14,-16,-12,4,-1,·,·
CC(C)(C)c1ccc(/C=C2\SC(=O)N(CCNC(=O)c3cccc(S(=O)(=O)N4CCOCC4)c3)C2=O)cc1,-3,-1,16,·,·,-2,·,·
COc1ccc(OC)c(S(=O)(=O)N/N=C\c2ccc3c(c2)OCO3)c1,17*,12,-12,-20,0,-4,-1,-1
COC(=O)[C@]12C[C@H](CC(=O)NCc3ccc(C)o3)C(=O)N(Cc3ccccc3)C1=C[C@H](C(C)(C)C)O[C@@H]2C,·,·,·,-44,-2,·,·,·
COc1ccc(C2=CC(c3sccc3C)n3nnnc3N2)cc1 (stereo unspecified),15*,3,-8,21,8,-4,0,2
O=C(CCC(=O)c1ccccc1)NCCc1c[nH]c2ccccc12,21*,18,-18,22,3,1,-1,11
CCOC(=O)c1ccc(NC(=O)CN(C)S(=O)(=O)c2ccc(OC)cc2)cc1,-1,-1,0,26,14,-1,·,·
Cc1ccc(NC(=O)CN(C)S(=O)(=O)c2ccc(Cl)s2)c(O)c1,18*,3,8,3,1,-1,-1,-1
Cc1ccc(NC(=O)C2CCCN2C(=O)OCc2ccccc2)cc1F (stereo unspecified),15*,4,-2,-39,0,-3,0,-5
N#CCC(=O)Nc1ccc(C(=O)OCC(=O)c2ccc3c(c2)NC(=O)CO3)cc1,25*,10,-12,-27,9,-1,-1,-4
CC1=NN(C(C#N)c2ccccc2O)C(C)(C)C1 (stereo unspecified),4,1,8,-15,3,-1,·,·
Nc1nc(SCc2ccccc2)sc1C(=O)N1CCCCC1,7,14,-15,-2,11,6,·,·
COc1ccc(S(=O)(=O)N2c3ccccc3NC(=O)CC2C)cc1 (stereo unspecified),19*,8,-6,-6,1,-1,-1,-3
SMILES,HTR2A ag,CHRM1 PAM,CHRM1 antagonist,TAAR1 antag,TAAR1 ag,M1 ag,MOR ag counter,m5-HT2A ag conf
Cc1ccc(S(=O)(=O)NCc2ccccc2)cc1C(=O)N1CCCCCCC1,-6,8,-2,9,3,-2,·,·
O=C(c1cn(-c2ccccc2)nc1-c1cccnc1)N1CCN(S(=O)(=O)c2ccc(Cl)cc2)CC1,10,-10,25,30,0,-4,·,·
CCCCN(C)C(=O)c1sc(=O)n(Cc2cc(Cl)ccc2OC)c1C,17*,2,-5,-2,2,-4,-1,-6
O=C(O/N=C/c1ccc(Br)cc1)c1ccc(F)cc1,4,-2,0,2,5,-3,·,·
Cc1cccc(CN2CCC(Oc3ccc(C(=O)N4CCCCC4)cc3)CC2)c1,-12,8,-15,3,2,-4,·,·
Cc1nc(SCC(=O)NCCc2ccc(Cl)cc2)nc(C)c1C,15*,4,3,-22,0,-4,-1,-5
CCS(=O)(=O)C1=NN2C(=N)/C(=C\c3ccc(SCc4ccco4)o3)C(=O)N=C2S1,18*,-7,6,-8,6,6,2.2*,13
COc1cc(NC(=O)CN2C(=O)C(c3ccccc3)=NC23CCCCCC3)cc(OC)c1,-3,2,6,-21,-1,-1,·,·
C[C@H](CO)N1C[C@H](C)[C@H](CN(C)Cc2ccc(-c3ccccc3)cc2)Oc2ccc(NS(=O)(=O)c3ccccc3)cc2CC1=O,16*,-6,12,·,·,-3,0,28*
C[C@@H](O)C#Cc1ccc2c(c1)O[C@H](CN(C)C(=O)Nc1ccccc1)[C@@H](C)CN([C@@H](C)CO)S2(=O)=O,15*,-2,5,8,6,-3,0,8
CCOC(=O)CCCNC(=O)CN1C(=O)NC(c2ccccc2)(c2ccccc2)C1=O,-2,9,-8,-13,2,-3,·,·
Nc1cc(N)nc(SCC(=O)NC2CCCCCCC2)n1,8,2,-5,-4,0,-2,·,·
CN1CCc2c(sc(/N=C/c3cc(Cl)ccc3O)c2C#N)C1,19*,18,-19,0,0,-3,-1,65*
Cc1ccc(-c2nnc(Nc3ccc4c(c3)OCO4)c3ccccc23)cc1S(N)(=O)=O,15*,-1,-2,8,0,-2,0,4
